Source: PubChem BioAssay
In the library only some 2.3% were active in any assay of this set; here they are far more common.
ABCG2 inh – human ABCG2 inhibition, ABCB1 as counter-screen; 190,000 tested, 0.1% active; AID 1325; inhibition, % at 6.6 µM; IgMXP3 cells, JC-1 efflux, flow cytometry;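 active = inhibition above 80%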;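 note: 0% = DMSO and 100% = nicardipine control wells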
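Test system: ABCG2 IgMXP3 and barcoded ABCB1 CCRF-Adr cell mix; Schedule: cells with compound and JC-1, 10 min at 25 °C, rotating, no wash; Technique: flow cytometry of retained JC-1 fluorescence; Measure: % inhibition of efflux relative to nicardipine and DMSO; Controls: nicardipine high and DMSO low controls.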
MEKK2 mut-MEK5 – signal of MEK5 binding to mutant human MEKK2 PB1 domain; 290,000 tested, 0.35% active; bead flow cytometry, Alexa488-MEK5 binding to MEKK2 mutant; AID 1530; percent response, % at 10 µM; in the data active = percent response above about 24%, passing the limit was not always enough
MEKK3 PB1 HTS – modulators (inhibitors or enhancers) of MEK5 binding to human MEKK3 PB1 domain; binding response (% of control), % at 10 µM; bead-based flow cytometry, Alexa488-MEK5 binding to MEKK3; actives lie on both sides; 0 = blocked by unlabeled MEK5, 100 = vehicle; 290,000 tested, 1.4% active; Q99759;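 active = binding response more than 3 SD above or below the average of its plate-row segment, actives on both sides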;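 note: Alexa488 bead fluorescence after subtracting the streptavidin-only scavenger bead signal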
ABCB1 inh – blocks JC-1 efflux by human ABCB1 transporter; P08183; CCRF-Adr cells, flow cytometry; inhibition, % at 6.6 µM; 190,000 tested, 0.067% active; in the data active = inhibition above about 40%;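 note: 0% = vehicle and 100% = reference inhibitor; higher value means more JC-1 retained so stronger ABCB1 efflux block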
Target sequence (P08183 whole entry, looked up): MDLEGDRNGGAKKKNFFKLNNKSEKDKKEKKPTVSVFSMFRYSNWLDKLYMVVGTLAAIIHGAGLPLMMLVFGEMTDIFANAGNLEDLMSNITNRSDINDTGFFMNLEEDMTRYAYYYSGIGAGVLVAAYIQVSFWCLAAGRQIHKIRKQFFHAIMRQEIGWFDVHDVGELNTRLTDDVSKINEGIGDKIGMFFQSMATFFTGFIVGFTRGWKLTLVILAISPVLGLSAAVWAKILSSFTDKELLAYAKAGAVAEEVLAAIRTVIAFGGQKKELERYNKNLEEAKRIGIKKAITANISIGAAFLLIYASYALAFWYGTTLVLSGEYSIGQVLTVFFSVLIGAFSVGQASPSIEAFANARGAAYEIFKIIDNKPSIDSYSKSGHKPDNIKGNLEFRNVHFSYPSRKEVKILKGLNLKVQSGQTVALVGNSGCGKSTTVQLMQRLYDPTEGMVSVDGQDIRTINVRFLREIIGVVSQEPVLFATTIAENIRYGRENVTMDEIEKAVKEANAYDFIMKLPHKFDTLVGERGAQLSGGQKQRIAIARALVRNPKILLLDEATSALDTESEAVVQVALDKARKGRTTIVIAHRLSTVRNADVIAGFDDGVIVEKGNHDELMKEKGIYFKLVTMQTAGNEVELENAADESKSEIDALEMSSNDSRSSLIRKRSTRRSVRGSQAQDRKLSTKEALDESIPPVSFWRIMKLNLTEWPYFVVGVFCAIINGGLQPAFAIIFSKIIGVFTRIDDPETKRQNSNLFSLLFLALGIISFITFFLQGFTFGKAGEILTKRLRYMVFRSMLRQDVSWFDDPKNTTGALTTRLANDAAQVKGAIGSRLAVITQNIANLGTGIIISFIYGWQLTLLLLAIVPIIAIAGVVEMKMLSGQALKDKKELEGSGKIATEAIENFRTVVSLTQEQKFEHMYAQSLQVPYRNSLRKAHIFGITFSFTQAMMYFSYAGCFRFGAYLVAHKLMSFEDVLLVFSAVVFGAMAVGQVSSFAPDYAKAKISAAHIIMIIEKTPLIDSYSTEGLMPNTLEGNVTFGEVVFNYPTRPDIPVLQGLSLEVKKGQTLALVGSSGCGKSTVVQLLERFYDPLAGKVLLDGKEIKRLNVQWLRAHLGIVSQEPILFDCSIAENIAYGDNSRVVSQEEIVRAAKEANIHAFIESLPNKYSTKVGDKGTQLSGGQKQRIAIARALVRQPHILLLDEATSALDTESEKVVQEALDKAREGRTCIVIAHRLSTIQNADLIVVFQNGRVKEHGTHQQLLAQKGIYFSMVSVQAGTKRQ
MEKK2 WT-MEK5 – raises or lowers MEK5 binding to wildtype human MEKK2 PB1 domain; bead flow cytometry, Alexa488-MEK5 binding to MEKK2 WT; actives lie on both sides; binding response (% of control), % at 10 µM; 290,000 tested, 1.1% active; in the data active = binding response below about 67% or above about 130%
MEKK2wt confirm – raises or lowers MEK5 binding to wildtype human MEKK2, retest | shares compounds with MEKK3 PB1 HTS | bead flow cytometry, Alexa488-MEK5 binding to MEKK2 WT; actives lie on both sides | binding response (% of control), % at 10 µM | 5,900 tested, 2.4% active | AID 1892; in the data active = binding response below about 16% or above about 210%; inactive = in between
MEKK2mut confirm – signal of MEK5 binding to mutant human MEKK2, retest; AID 1893; bead flow cytometry, Alexa488-MEK5 binding to MEKK2 mutant; percent response, % at 10 µM; 5,900 tested, 2% active; shares compounds with MEKK3 PB1 HTS; in the data active = percent response mostly above about 71%, no sharp cut-off; inactive = mostly below about 38%;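 note: higher means compound restores mutant binding toward wildtype level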
MEKK3-MEK5 inh – confirmation of inhibitors of MEK5 binding to human MEKK3; AID 1894; bead flow cytometry, Alexa488-MEK5 binding to MEKK3; hits give low values; binding response (% of control), % at 10 µM; 5,900 tested, 1.8% active; shares compounds with MEKK3 PB1 HTS;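 active = binding response below 72% of control, or above a set upper limit, though filed actives all read lower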;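 note: 100% = DMSO only wells and 0% = binding blocked by excess unlabeled MEK5; lower values mean stronger disruption of MEK5 binding to MEKK3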
Numbers without * were called inactive; [ ] = remark or other dose.

Screening Cc1ccc(SCC(=O)Nc2ccc3c(c2)C(=O)N(C)C3=O)cc1 returned MEKK2 mut-MEK5 -9, MEKK3 PB1 HTS 95 and MEKK2 WT-MEK5 94.
`O=C1OC(c2cccc([N+](=O)[O-])c2)C2(CCCC2)C(=O)C12CCCCC2` (configuration not stated) gave ABCG2 inh 49, MEKK2 mut-MEK5 0, MEKK3 PB1 HTS 142*, ABCB1 inh 2, MEKK2 WT-MEK5 104, MEKK2wt confirm 93, MEKK2mut confirm -4 and MEKK3-MEK5 inh 95.
For COc1ccc2sc(N(CCCN(C)C)C(=O)c3nc4ccccc4s3)nc2c1 the results were ABCG2 inh 4, MEKK2 mut-MEK5 25, MEKK3 PB1 HTS 111, ABCB1 inh 1, MEKK2 WT-MEK5 195*, MEKK2wt confirm 166, MEKK2mut confirm 38 and MEKK3-MEK5 inh 104.
`Cc1cc2ccccc2n1CCNC(=O)c1ccc(S(=O)(=O)N2CCOCC2)cc1` gave ABCG2 inh 22, MEKK2 mut-MEK5 -5, MEKK3 PB1 HTS 57*[inhibitor], ABCB1 inh 1, MEKK2wt confirm 77, MEKK2mut confirm -12 and MEKK3-MEK5 inh 89.
Screening O=C(NCC(=O)N(CC1CCCO1)C(C(=O)NC1CCCCC1)c1cccnc1)c1cccs1 (configuration not stated) returned ABCG2 inh -1, MEKK2 mut-MEK5 3, MEKK3 PB1 HTS 131*, ABCB1 inh 0, MEKK2 WT-MEK5 123, MEKK2wt confirm 103, MEKK2mut confirm 6 and MEKK3-MEK5 inh 106.
For Cc1sc2nc(C(C)C)nc(SCC(=O)NCc3ccco3)c2c1C the results were ABCG2 inh 9, MEKK2 mut-MEK5 -40, MEKK3 PB1 HTS -1.0*[inhibitor], ABCB1 inh 2, MEKK2 WT-MEK5 -6.0*[inhibitor], MEKK2wt confirm 100, MEKK2mut confirm 2 and MEKK3-MEK5 inh 104.
For O=C(O)c1cc2cccc(S(=O)(=O)N3CCCCC3)c2cc1O the results were MEKK2 mut-MEK5 -3, MEKK3 PB1 HTS 99 and MEKK2 WT-MEK5 98.
For CC/C(=C(\c1ccc(O)cc1)c1ccc(OCCN(C)C)cc1)c1ccccc1 the results were ABCG2 inh 4, MEKK2 mut-MEK5 43, MEKK3 PB1 HTS 78, MEKK2 WT-MEK5 180*, MEKK2wt confirm 182, MEKK2mut confirm 39 and MEKK3-MEK5 inh 102.
For CCCn1cc(SCC(=O)NC2CCCC2)c2ccccc21 the results were MEKK2 mut-MEK5 3, MEKK3 PB1 HTS 101 and MEKK2 WT-MEK5 103.
CCOc1ccccc1NC(=O)CC1SC(=N)N(c2ccccc2)C1=O (configuration not stated) was read as ABCG2 inh 2, MEKK2 mut-MEK5 0, MEKK3 PB1 HTS 139*, ABCB1 inh 0, MEKK2 WT-MEK5 112, MEKK2wt confirm 107, MEKK2mut confirm 6 and MEKK3-MEK5 inh 108.
`CCN1CCN(Cc2ccc(NC(=O)c3cc(NC(=O)c4nccnc4N)cc(OC)c3)cc2C(F)(F)F)CC1` gave MEKK2 mut-MEK5 22, MEKK3 PB1 HTS 123*, MEKK2 WT-MEK5 164*, MEKK2wt confirm 144, MEKK2mut confirm 21 and MEKK3-MEK5 inh 102.
Screening CC1=C(C(N)=O)C(c2ccccc2F)n2nc(CCCO)nc2N1 (configuration not stated) returned MEKK2 mut-MEK5 4, MEKK3 PB1 HTS 103 and MEKK2 WT-MEK5 104.
O=C(O)c1cc(NC(=O)c2ccc(Cl)c([N+](=O)[O-])c2)cc(C(=O)O)c1 was read as ABCG2 inh -1, MEKK2 mut-MEK5 -1, MEKK3 PB1 HTS 98, ABCB1 inh 0 and MEKK2 WT-MEK5 101.
For O=C(NN1C(=O)c2cc(Br)ccc2NC1c1cc(Br)cc(Br)c1O)c1ccncc1 (configuration not stated) the results were ABCG2 inh 0, MEKK2 mut-MEK5 1, MEKK3 PB1 HTS 133*, ABCB1 inh 1, MEKK2 WT-MEK5 100, MEKK2wt confirm 97, MEKK2mut confirm -1 and MEKK3-MEK5 inh 98.
CCOC(=O)c1c(NC(=O)c2cccs2)sc2c1CCCC2 was read as ABCG2 inh 0, MEKK2 mut-MEK5 -9, MEKK3 PB1 HTS 1.0*[inhibitor], ABCB1 inh 0, MEKK2 WT-MEK5 -1.0*[inhibitor], MEKK2wt confirm 98, MEKK2mut confirm 6 and MEKK3-MEK5 inh 98.
`CCOC(=O)CCC(=O)NCc1ccc2c(c1)cc(C)n2C` gave ABCG2 inh 1, MEKK2 mut-MEK5 -4, MEKK3 PB1 HTS 74*[inhibitor], ABCB1 inh 0, MEKK2 WT-MEK5 77, MEKK2wt confirm 98, MEKK2mut confirm 2 and MEKK3-MEK5 inh 98.
Cc1cc(C)nc(N/N=C/c2ccccc2OCc2ccc([N+](=O)[O-])cc2)n1 was read as ABCG2 inh 5, MEKK2 mut-MEK5 -2, MEKK3 PB1 HTS 96, ABCB1 inh 4 and MEKK2 WT-MEK5 101.
For Cc1cc(C(=O)Nc2ccc(N3CCCC3)c(Cl)c2)ccc1[N+](=O)[O-] the results were ABCG2 inh 1, MEKK2 mut-MEK5 2, MEKK3 PB1 HTS 135*, ABCB1 inh 0, MEKK2 WT-MEK5 130, MEKK2wt confirm 110, MEKK2mut confirm -2 and MEKK3-MEK5 inh 103.
Screening O=[N+]([O-])c1c(NCCCO)cc(SCc2ccco2)c2nonc12 returned ABCG2 inh 7, MEKK2 mut-MEK5 4, MEKK3 PB1 HTS 106, ABCB1 inh 2 and MEKK2 WT-MEK5 101.
For CCCCNc1cc(C(=O)O)cc(S(N)(=O)=O)c1Oc1ccccc1 the results were ABCG2 inh 0, MEKK2 mut-MEK5 -1, MEKK3 PB1 HTS 87, ABCB1 inh 1, MEKK2 WT-MEK5 16*[inhibitor], MEKK2wt confirm 94, MEKK2mut confirm -6 and MEKK3-MEK5 inh 99.
For CCC(=O)c1ccc(OCC(O)CN2CCOCC2)cc1 (configuration not stated) the results were ABCG2 inh 2, MEKK2 mut-MEK5 -31, MEKK3 PB1 HTS 2.0*[inhibitor], ABCB1 inh 0, MEKK2 WT-MEK5 2.0*[inhibitor], MEKK2wt confirm 99, MEKK2mut confirm -2 and MEKK3-MEK5 inh 101.
For CCN(CC)S(=O)(=O)c1ccc(N2CCOCC2)c(NC(=O)c2cc(=O)[nH]c3ccccc23)c1 the results were ABCG2 inh 2, MEKK2 mut-MEK5 -9, MEKK3 PB1 HTS 69*[inhibitor], ABCB1 inh 0, MEKK2 WT-MEK5 86, MEKK2wt confirm 108, MEKK2mut confirm 9 and MEKK3-MEK5 inh 105.
`CC(C)CN(C(=O)COC(=O)CCCc1c[nH]c2ccccc12)c1c(N)n(Cc2ccccc2)c(=O)[nH]c1=O` gave MEKK2 mut-MEK5 1, MEKK3 PB1 HTS 104 and MEKK2 WT-MEK5 105.
For CCOc1ccc(-n2ccc(=O)c(C(=O)Nc3ccc(S(=O)(=O)Nc4ncccn4)cc3)n2)cc1 the results were MEKK2 mut-MEK5 2, MEKK3 PB1 HTS 99 and MEKK2 WT-MEK5 100.
